Results from ChEMBL document CHEMBL3784956, “Repositioning Antitubercular 6-Nitro-2,3-dihydroimidazo[2,1-b][1,3]oxazoles for Neglected Tropical Diseases: Structure-Activity Studies on a Preclinical Candidate for Visceral Leishmaniasis” (J Med Chem, 2016).

Legend:
[1] = Metabolic stability in hamster liver microsomes assessed as parent compound remaining at 1 uM after 1 hr by LC-MS/MS analysis; assay type: ADME; conditions: cricetinae, read-out: Stability
[2] = Stability in 0.1 M HCl at pH 1 at 20 degC; assay type: physicochemical; conditions: buffer
[3] = Metabolic stability in human liver microsomes assessed as parent compound remaining at 1 uM after 30 mins by LC-MS/MS analysis; assay type: ADME; conditions: read-out: Stability
[4] = Metabolic stability in CD1 mouse liver microsomes assessed as parent compound remaining at 1 uM after 30 mins by LC-MS/MS analysis; assay type: ADME; conditions: read-out: Stability
[5] = Metabolic stability in hamster liver microsomes assessed as parent compound remaining at 1 uM after 30 mins by LC-MS/MS analysis; assay type: ADME; conditions: cricetinae, read-out: Stability
[6] = Initial plasma concentration in Swiss albino mouse at 1 mg/kg, iv by LCMS/MS analysis; assay type: ADME, organism-based
Outline: (§1)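 Male Swiss Albino mice. Single intravenous dose of 1 mg/kg, or single oral dose of 12.5 or 25 mg/kg. Plasma parameters were derived for each route: CL, Vdss, t1/2, AUClast and C0 after iv; Cmax, Tmax and AUClast after oral. Oral bioavailability F (%) was taken from the oral and iv exposures.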

[7] = Oral bioavailability in Swiss albino mouse at 25 mg/kg by LCMS/MS analysis; assay type: ADME, organism-based; conditions: in vivo; outline: as §1
[8] = Clearance in Swiss albino mouse at 1 mg/kg, iv by LCMS/MS analysis; assay type: ADME, organism-based; conditions: in vivo; outline: as §1
[9] = Volume of distribution at steady state in Swiss albino mouse at 1 mg/kg, iv by LCMS/MS analysis; assay type: ADME, organism-based; conditions: in vivo, read-out: Vdss; outline: as §1
[10] = Half life in Swiss albino mouse at 1 mg/kg, iv by LCMS/MS analysis; assay type: ADME, organism-based; conditions: in vivo; outline: as §1
[11] = AUC (last) in Swiss albino mouse at 1 mg/kg, iv by LCMS/MS analysis; assay type: ADME, organism-based; design: dose 1 mg/kg, time 0 - last, route intravenous; conditions: in vivo; outline: as §1
[12] = Cmax in Swiss albino mouse at 25 mg/kg, po by LCMS/MS analysis; assay type: ADME, organism-based; design: dose 25 mg/kg, route oral; conditions: in vivo; outline: as §1
[13] = Tmax in Swiss albino mouse at 25 mg/kg, po by LCMS/MS analysis; assay type: ADME, organism-based; conditions: in vivo; outline: as §1
[14] = AUC (last) in Swiss albino mouse at 25 mg/kg, po by LCMS/MS analysis; assay type: ADME, organism-based; design: dose 25 mg/kg, route oral, time 0 - last; conditions: in vivo; outline: as §1
[15] = Metabolic stability in human liver microsomes assessed as parent compound remaining at 1 uM after 1 hr by LC-MS/MS analysis; assay type: ADME; conditions: read-out: Stability
[16] = Metabolic stability in CD1 mouse liver microsomes assessed as parent compound remaining at 1 uM after 1 hr by LC-MS/MS analysis; assay type: ADME; conditions: read-out: Stability
[17] = Cmax in Swiss albino mouse at 12.5 mg/kg, po by LCMS/MS analysis; assay type: ADME, organism-based; design: dose 12.5 mg/kg, route oral; conditions: in vivo; outline: as §1
[18] = Tmax in Swiss albino mouse at 12.5 mg/kg, po by LCMS/MS analysis; assay type: ADME, organism-based; conditions: in vivo; outline: as §1
[19] = AUC (last) in Swiss albino mouse at 12.5 mg/kg, po by LCMS/MS analysis; assay type: ADME, organism-based; design: dose 12.5 mg/kg, route oral, time 0 - last; conditions: in vivo; outline: as §1
[20] = Oral bioavailability in Swiss albino mouse at 12.5 mg/kg by LCMS/MS analysis; assay type: ADME, organism-based; conditions: in vivo; outline: as §1

Question: With C[C@]1(COc2ccc(N3CCC(Oc4ccc(OC(F)(F)F)cc4)CC3)cc2)Cn2cc([N+](=O)[O-])nc2O1 as the molecule, how does the remaining at 1 h, 1 µM [1] read?
Answer: 55%

Question: Which Stability [2] does the source give for CC1(CNc2ccc(OC(F)(F)F)cc2)Cn2cc([N+](=O)[O-])nc2O1 (stereo not given) here?
Answer: Unstable

Question: Which remaining at 0.5 h, 1 µM [3] does the source give for CC1(COc2ccc(-c3ccc(F)cc3)cc2)Cn2cc([N+](=O)[O-])nc2O1 (racemic) here?
Answer: 88%

Question: And the remaining at 0.5 h, 1 µM [4]?
Answer: 57%

Question: What about the remaining at 0.5 h, 1 µM [5] of the same molecule?
Answer: 42%

Question: What about the C0 [6] of the same molecule?
Answer: 300 ng/mL

Question: What about the bioavailability [7] of the same molecule?
Answer: 63%

Question: What about the clearance [8] of the same molecule?
Answer: 28 mL/min/kg

Question: And the Vd [9]?
Answer: 7.5 L/kg

Question: And the half-life [10]?
Answer: 3.8 h

Question: And the AUC(0-t) [11]?
Answer: 480 ng·h/mL

Question: And the Cmax [12]?
Answer: 700 ng/mL

Question: What about the Tmax [13] of the same molecule?
Answer: 6 h

Question: And the AUC(0-t) [14]?
Answer: 7580 ng·h/mL

Question: Which remaining at 1 h, 1 µM [15] does the source give for CC1(COc2ccc(C(F)(F)F)cn2)Cn2cc([N+](=O)[O-])nc2O1 (racemic) here?
Answer: 84%

Question: And the remaining at 1 h, 1 µM [16]?
Answer: 69%

Question: What about the Stability [2] of the same molecule?
Answer: Unstable

Question: With CC1(COc2ccc(OC(F)(F)F)cc2)Cn2cc([N+](=O)[O-])nc2O1 (racemic) as the molecule, how does the C0 [6] read?
Answer: 880 ng/mL

Question: And the bioavailability [7]?
Answer: 79%

Question: And the clearance [8]?
Answer: 9.5 mL/min/kg

Question: What about the Vd [9] of the same molecule?
Answer: 1.7 L/kg

Question: What about the half-life [10] of the same molecule?
Answer: 2.2 h

Question: What about the AUC(0-t) [11] of the same molecule?
Answer: 1690 ng·h/mL

Question: What about the Cmax [12] of the same molecule?
Answer: 4100 ng/mL

Question: What about the Tmax [13] of the same molecule?
Answer: 4 h

Question: What about the AUC(0-t) [14] of the same molecule?
Answer: 33500 ng·h/mL

Question: For C[C@]1(COc2ccc(OC(F)(F)F)cc2)Cn2cc([N+](=O)[O-])nc2O1, which C0 [6] is on record?
Answer: 360 ng/mL

Question: What about the clearance [8] of the same molecule?
Answer: 11 mL/min/kg

Question: What about the Vd [9] of the same molecule?
Answer: 2.6 L/kg

Question: And the half-life [10]?
Answer: 2.7 h

Question: And the AUC(0-t) [11]?
Answer: 1390 ng·h/mL

Question: What about the Cmax [17] of the same molecule?
Answer: 1300 ng/mL

Question: What about the Tmax [18] of the same molecule?
Answer: 2 h

Question: What about the AUC(0-t) [19] of the same molecule?
Answer: 15800 ng·h/mL

Question: And the bioavailability [20]?
Answer: 91%

Question: With O=[N+]([O-])c1cn2c(n1)OC(COc1ccc(OC(F)(F)F)cc1)C2 (stereo not given) as the molecule, how does the C0 [6] read?
Answer: 610 ng/mL

Question: And the bioavailability [7]?
Answer: 52%

Question: And the clearance [8]?
Answer: 13 mL/min/kg

Question: And the Vd [9]?
Answer: 2.2 L/kg

Question: And the half-life [10]?
Answer: 3.2 h

Question: And the AUC(0-t) [11]?
Answer: 1140 ng·h/mL

Question: What about the Cmax [12] of the same molecule?
Answer: 1800 ng/mL

Question: What about the Tmax [13] of the same molecule?
Answer: 1 h

Question: What about the AUC(0-t) [14] of the same molecule?
Answer: 14800 ng·h/mL

Question: For CC1(COc2ccc(-c3ccc(OC(F)(F)F)cc3)cc2)Cn2cc([N+](=O)[O-])nc2O1 (stereo not given), which C0 [6] is on record?
Answer: 340 ng/mL

Question: What about the bioavailability [7] of the same molecule?
Answer: 18%

Question: And the clearance [8]?
Answer: 7.6 mL/min/kg

Question: And the Vd [9]?
Answer: 5.7 L/kg

Question: What about the half-life [10] of the same molecule?
Answer: 11 h

Question: What about the AUC(0-t) [11] of the same molecule?
Answer: 2130 ng·h/mL

Question: What about the Cmax [12] of the same molecule?
Answer: 290 ng/mL

Question: What about the Tmax [13] of the same molecule?
Answer: 6 h

Question: What about the AUC(0-t) [14] of the same molecule?
Answer: 9810 ng·h/mL

Question: With CC1(CN2CCN(c3ccc(F)cc3)CC2)Cn2cc([N+](=O)[O-])nc2O1 (stereo not given) as the molecule, how does the remaining at 1 h, 1 µM [15] read?
Answer: 49%

Question: What about the remaining at 1 h, 1 µM [16] of the same molecule?
Answer: 14%
